Source: ChEMBL document CHEMBL1671664 (2009)
In brackets after ≈: the same amount, converted by molar mass. Activity calls are given as the source filed them. No cut-off for these calls is given here.

Columns and labels:
[1] = Antimicrobial activity against Salmonella enterica serovar Corvallis isolate s2064 harboring ParC QRDR mutant gene by agar dilution method; assay type: functional, Salmonella enterica subsp. enterica serovar Corvallis
[2] = Antimicrobial activity against qnrA-positive Salmonella enterica serovar Mbandaka isolate s2093 harboring ParC QRDR mutant gene by agar dilution method; assay type: functional, Salmonella enterica subsp. enterica serovar Mbandaka
[3] = Antimicrobial activity against qnrS-positive Salmonella enterica serovar Braenderup isolate s2856 harboring ParC QRDR mutant gene by agar dilution method; assay type: functional, Salmonella enterica subsp. enterica serovar Braenderup
[4] = Antimicrobial activity against Salmonella enterica serovar Mbandaka isolate s2159 harboring ParC QRDR mutant gene by agar dilution method; assay type: functional, Salmonella enterica subsp. enterica serovar Mbandaka
[5] = Antimicrobial activity against qnrS-positive Salmonella enterica serovar Montevideo isolate s2944 harboring ParC QRDR mutant gene by agar dilution method; assay type: functional, Salmonella enterica subsp. enterica serovar Montevideo
[6] = Antimicrobial activity against qnrS-positive Salmonella enterica serovar Corvallis isolate s2017 harboring ParC QRDR mutant gene by agar dilution method; assay type: functional, Salmonella enterica subsp. enterica serovar Corvallis
[7] = Antimicrobial activity against qnrS-positive Salmonella enterica serovar Montevideo isolate s2209 harboring ParC QRDR mutant gene by agar dilution method; assay type: functional, Salmonella enterica subsp. enterica serovar Montevideo
[8] = Antimicrobial activity against qnrS-positive Salmonella enterica serovar Corvallis isolate s2052 harboring ParC QRDR mutant gene by agar dilution method; assay type: functional, Salmonella enterica subsp. enterica serovar Corvallis
[9] = Antimicrobial activity against Salmonella enterica serovar Montevideo isolate s2317 harboring ParC QRDR mutant gene by agar dilution method; assay type: functional, Salmonella enterica subsp. enterica serovar Montevideo
[10] = system: Salmonella enterica subsp. enterica serovar Montevideo; test: Drug uptake in qnrS-positive Salmonella enterica serovar Montevideo isolate s2209 harboring ParC QRDR mutant gene in presence of CCCP; assay type: functional
Outline: (§1)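 Cell suspensions preincubated with 100 μM CCCP before substrate addition. Ciprofloxacin accumulation read by fluorescence (ex 311/em 447 nm), Hoechst 33342 by fluorescence (ex 355/[…]), at 10 min. Expressed relative to S. Typhimurium SL1344. Differences tested by Student t test (P < 0.05).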

Salmonella typhimurium [11] = test: Antimicrobial activity against qnrS-positive Salmonella enterica serovar Typhimurium isolate s2425 harboring wild type ParC gene by agar dilution method; assay type: functional, Salmonella enterica subsp. enterica serovar Typhimurium
Salmonella typhimurium [12] = test: Antimicrobial activity against Salmonella enterica serovar Typhimurium isolate SL1344 harboring wild type ParC gene by agar dilution method; assay type: functional, Salmonella enterica subsp. enterica serovar Typhimurium
[13] = system: Salmonella enterica subsp. enterica serovar Mbandaka; test: Drug uptake in qnrA-positive Salmonella enterica serovar Mbandaka isolate s2093 harboring ParC QRDR mutant gene in presence of CCCP; assay type: functional; outline: as §1
Salmonella typhimurium [14] = test: Antimicrobial activity against Salmonella enterica serovar Typhimurium isolate s2878 harboring wild type ParC gene by agar dilution method; assay type: functional, Salmonella enterica subsp. enterica serovar Typhimurium
[15] = Antimicrobial activity against qnrS-positive Salmonella enterica serovar Virginia isolate s2219 harboring ParC QRDR mutant gene by agar dilution method; assay type: functional, Salmonella enterica subsp. enterica serovar Virginia
[16] = Antimicrobial activity against Salmonella enterica serovar Stanley isolate s2043 harboring ParC QRDR mutant gene by agar dilution method; assay type: functional, Salmonella enterica subsp. enterica serovar Stanley
[17] = Antimicrobial activity against qnrS-positive Salmonella enterica serovar Stanley isolate s2018 harboring ParC QRDR mutant gene by agar dilution method; assay type: functional, Salmonella enterica subsp. enterica serovar Stanley
[18] = Antimicrobial activity against Salmonella enterica serovar Braenderup isolate s2906 harboring ParC QRDR mutant gene by agar dilution method; assay type: functional, Salmonella enterica subsp. enterica serovar Braenderup
Salmonella typhimurium [19] = test: Antimicrobial activity against qnrS-positive Salmonella enterica serovar Typhimurium isolate s2705 harboring wild type ParC gene by agar dilution method; assay type: functional, Salmonella enterica subsp. enterica serovar Typhimurium
Escherichia coli [20] = test: Antimicrobial activity against Escherichia coli DH5[alpha] transformed with Salmonella enterica serovar Typhimurium isolate s2705 plasmid encoded qnrS and Parc gene by agar dilution method; assay type: functional
Outline: (§2)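 E. coli DH5α transformed by electroporation with qnr-carrying plasmid DNA from donor Salmonella isolates; transformants selected on LB agar with 0.03 μg/ml ciprofloxacin, qnr confirmed by multiplex PCR. MICs to ciprofloxacin and nalidixic acid by agar dilution.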

Escherichia coli [21] = test: Antimicrobial activity against Escherichia coli DH5[alpha] transformed with Salmonella enterica serovar Montevideo isolate s2944 plasmid encoded qnrS and Parc QRDR Thre57Ser mutant gene by agar dilution method; assay type: functional; outline: as §2
Escherichia coli [22] = test: Antimicrobial activity against Escherichia coli DH5[alpha] transformed with Salmonella enterica serovar Virginia isolate s2219 plasmid encoded qnrS and Parc QRDR Thre57Ser mutant gene by agar dilution method; assay type: functional; outline: as §2
Escherichia coli [23] = test: Antimicrobial activity against Escherichia coli DH5[alpha] transformed with Salmonella enterica serovar Montevideo isolate s2209 plasmid encoded qnrS and Parc QRDR Thre57Ser mutant gene by agar dilution method; assay type: functional; outline: as §2
Escherichia coli [24] = test: Antimicrobial activity against Escherichia coli DH5[alpha] transformed with Salmonella enterica serovar Corvallis isolate s2017 plasmid encoded qnrS and Parc QRDR Thre57Ser mutant gene by agar dilution method; assay type: functional; outline: as §2
Escherichia coli [25] = test: Antimicrobial activity against Escherichia coli DH5[alpha] transformed with Salmonella enterica serovar Typhimurium isolate s2425 plasmid encoded qnrS and Parc gene by agar dilution method; assay type: functional; outline: as §2
Escherichia coli [26] = test: Antimicrobial activity against Escherichia coli DH5[alpha] transformed with Salmonella enterica serovar Corvallis isolate s2052 plasmid encoded qnrS and Parc QRDR Thre57Ser mutant gene by agar dilution method; assay type: functional; outline: as §2

Row | SMILES | MIC [1] [mg/L] | MIC [2] [mg/L] | MIC [3] [mg/L] | MIC [4] [mg/L] | MIC [5] [mg/L] | MIC [6] [mg/L] | MIC [7] [mg/L] | MIC [8] [mg/L] | MIC [9] [mg/L] | MIC (Salmonella typhimurium [11]) [mg/L] | MIC (Salmonella typhimurium [12]) [mg/L] | MIC (Salmonella typhimurium [14]) [mg/L] | MIC [15] [mg/L] | MIC [16] [mg/L] | MIC [17] [mg/L] | MIC [18] [mg/L] | MIC (Salmonella typhimurium [19]) [mg/L] | other results
1 | O=C(O)c1cn(C2CC2)c2cc(N3CCNCC3)c(F)cc2c1=O [CIPROFLOXACIN] | 0.015 (≈ 0.0453 µM) | 4 (≈ 12.1 µM) | 0.5 (≈ 1.51 µM) | 0.008 (≈ 0.0241 µM) | 0.5 (≈ 1.51 µM) | 0.25 (≈ 0.754 µM) | 0.5 (≈ 1.51 µM) | 0.5 (≈ 1.51 µM) | 0.015 (≈ 0.0453 µM) | 0.5 (≈ 1.51 µM) | 0.06 (≈ 0.181 µM) | 0.03 (≈ 0.0905 µM) | 0.5 (≈ 1.51 µM) | 0.015 (≈ 0.0453 µM) | 0.5 (≈ 1.51 µM) | 0.015 (≈ 0.0453 µM) | 0.5 (≈ 1.51 µM) | Drug uptake [10]: inactive; Drug uptake [13]: inactive
2 | C[C@H]1COc2c(N3CCN(C)CC3)c(F)cc3c(=O)c(C(=O)O)cn1c23.C[C@H]1COc2c(N3CCN(C)CC3)c(F)cc3c(=O)c(C(=O)O)cn1c23.O [LEVOFLOXACIN] | 0.06 | 1 | 1 | 0.06 | 1 | 1 | 1 | 0.5 | 0.06 | 1 | – | – | 1 | 0.06 | 1 | – | 1 | –
3 | COc1c(N2C[C@@H]3CCCN[C@@H]3C2)c(F)cc2c(=O)c(C(=O)O)cn(C3CC3)c12 [MOXIFLOXACIN] | 0.06 (≈ 0.149 µM) | 0.5 (≈ 1.25 µM) | – | 0.125 (≈ 0.311 µM) | – | – | – | 2 (≈ 4.98 µM) | 0.06 (≈ 0.149 µM) | – | – | – | – | 0.06 (≈ 0.149 µM) | – | – | – | –
4 | CCn1cc(C(=O)O)c(=O)c2ccc(C)nc21 [NALIDIXIC ACID] | 4 (≈ 17.2 µM) | 16 (≈ 68.9 µM) | 16 (≈ 68.9 µM) | 4 (≈ 17.2 µM) | 16 (≈ 68.9 µM) | 16 (≈ 68.9 µM) | 32 (≈ 138 µM) | 16 (≈ 68.9 µM) | 4 (≈ 17.2 µM) | 16 (≈ 68.9 µM) | 4 (≈ 17.2 µM) | 16 (≈ 68.9 µM) | 32 (≈ 138 µM) | 4 (≈ 17.2 µM) | 16 (≈ 68.9 µM) | 4 (≈ 17.2 µM) | 16 (≈ 68.9 µM) | MIC (Escherichia coli [20]): 8 mg/L (≈ 34.4 µM); MIC (Escherichia coli [21]): 8 mg/L (≈ 34.4 µM); MIC (Escherichia coli [22]): 8 mg/L (≈ 34.4 µM); MIC (Escherichia coli [23]): 8 mg/L (≈ 34.4 µM); MIC (Escherichia coli [24]): 8 mg/L (≈ 34.4 µM); MIC (Escherichia coli [25]): 8 mg/L (≈ 34.4 µM); MIC (Escherichia coli [26]): 8 mg/L (≈ 34.4 µM)
5 | CCn1cc(C(=O)O)c(=O)c2cc(F)c(N3CCNCC3)cc21 [NORFLOXACIN] | 0.06 (≈ 0.188 µM) | 16 (≈ 50.1 µM) | 2 (≈ 6.26 µM) | 0.125 (≈ 0.391 µM) | 2 (≈ 6.26 µM) | 2 (≈ 6.26 µM) | 2 (≈ 6.26 µM) | 1 (≈ 3.13 µM) | 0.125 (≈ 0.391 µM) | 2 (≈ 6.26 µM) | – | – | 2 (≈ 6.26 µM) | 0.125 (≈ 0.391 µM) | 2 (≈ 6.26 µM) | – | 2 (≈ 6.26 µM) | –
6 | CC1COc2c(N3CCN(C)CC3)c(F)cc3c(=O)c(C(=O)O)cn1c23 (stereo unspecified) [OFLOXACIN] | 0.03 (≈ 0.083 µM) | 1 (≈ 2.77 µM) | 2 (≈ 5.53 µM) | 0.125 (≈ 0.346 µM) | 2 (≈ 5.53 µM) | 2 (≈ 5.53 µM) | 2 (≈ 5.53 µM) | 1 (≈ 2.77 µM) | 0.125 (≈ 0.346 µM) | 2 (≈ 5.53 µM) | – | – | 2 (≈ 5.53 µM) | 0.125 (≈ 0.346 µM) | 2 (≈ 5.53 µM) | – | 2 (≈ 5.53 µM) | –
